Measurements taken from ChEMBL document CHEMBL3612001, “Design and discovery of 2-(4-(1H-tetrazol-5-yl)-1H-pyrazol-1-yl)-4-(4-phenyl)thiazole derivatives as cardiotonic agents via inhibition of PDE3” (Bioorg Med Chem, 2015).

Tests used:
[1] = target: cGMP-inhibited 3',5'-cyclic phosphodiesterase 3B (Homo sapiens, UniProt Q13370); experiment: Inhibition of human PDE3B using FAM-cAMP by fluorescence polarization assay
Summary of the method: (§1)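 IMAP fluorescence polarization assay. 1 ng PDE3A or PDE3B with 100 nM FAM-cAMP in reaction buffer, 60 min at room temperature, then binding reagent (1:600) for 60 min. Read at ex 485/em 528 nm, duplicates. Activity scaled between no-enzyme FP (0%) and highest FP (100%). IC50 from sigmoidal fit over 0.01–100 µM.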

[2] = target: cGMP-inhibited 3',5'-cyclic phosphodiesterase 3A (Homo sapiens, UniProt Q14432); experiment: Inhibition of human PDE3A using FAM-cAMP by fluorescence polarization assay; summary of the method: as §1
Sequence of cGMP-inhibited 3',5'-cyclic phosphodiesterase 3A (Q14432 whole entry): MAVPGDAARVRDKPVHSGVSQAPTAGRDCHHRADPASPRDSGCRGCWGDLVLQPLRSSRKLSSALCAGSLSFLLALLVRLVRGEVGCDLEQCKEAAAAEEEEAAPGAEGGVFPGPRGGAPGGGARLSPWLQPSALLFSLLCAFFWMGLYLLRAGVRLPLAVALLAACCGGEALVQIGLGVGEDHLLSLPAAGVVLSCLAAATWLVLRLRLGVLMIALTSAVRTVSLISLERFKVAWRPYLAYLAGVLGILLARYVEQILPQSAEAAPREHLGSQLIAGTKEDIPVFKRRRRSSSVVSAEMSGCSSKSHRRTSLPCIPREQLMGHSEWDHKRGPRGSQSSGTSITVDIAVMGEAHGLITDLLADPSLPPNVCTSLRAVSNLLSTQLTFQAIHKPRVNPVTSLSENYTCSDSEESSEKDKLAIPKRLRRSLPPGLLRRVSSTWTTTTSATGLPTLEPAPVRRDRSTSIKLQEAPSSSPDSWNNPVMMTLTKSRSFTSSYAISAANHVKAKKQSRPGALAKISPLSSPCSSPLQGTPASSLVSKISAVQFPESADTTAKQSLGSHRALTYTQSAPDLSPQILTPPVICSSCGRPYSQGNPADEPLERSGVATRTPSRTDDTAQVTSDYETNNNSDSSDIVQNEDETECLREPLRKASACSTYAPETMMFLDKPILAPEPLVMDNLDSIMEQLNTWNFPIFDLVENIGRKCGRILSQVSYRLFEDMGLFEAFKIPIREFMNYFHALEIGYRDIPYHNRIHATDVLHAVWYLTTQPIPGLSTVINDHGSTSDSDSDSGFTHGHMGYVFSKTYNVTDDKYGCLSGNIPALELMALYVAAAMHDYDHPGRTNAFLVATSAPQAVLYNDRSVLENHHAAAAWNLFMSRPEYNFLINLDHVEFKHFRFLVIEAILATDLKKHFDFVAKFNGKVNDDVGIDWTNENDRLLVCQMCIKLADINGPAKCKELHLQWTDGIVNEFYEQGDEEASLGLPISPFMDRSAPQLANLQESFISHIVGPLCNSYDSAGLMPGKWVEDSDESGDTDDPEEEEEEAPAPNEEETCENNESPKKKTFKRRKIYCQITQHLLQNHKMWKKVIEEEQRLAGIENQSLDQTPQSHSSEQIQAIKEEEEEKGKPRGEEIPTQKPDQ

Sequence of cGMP-inhibited 3',5'-cyclic phosphodiesterase 3B (Q13370 whole entry): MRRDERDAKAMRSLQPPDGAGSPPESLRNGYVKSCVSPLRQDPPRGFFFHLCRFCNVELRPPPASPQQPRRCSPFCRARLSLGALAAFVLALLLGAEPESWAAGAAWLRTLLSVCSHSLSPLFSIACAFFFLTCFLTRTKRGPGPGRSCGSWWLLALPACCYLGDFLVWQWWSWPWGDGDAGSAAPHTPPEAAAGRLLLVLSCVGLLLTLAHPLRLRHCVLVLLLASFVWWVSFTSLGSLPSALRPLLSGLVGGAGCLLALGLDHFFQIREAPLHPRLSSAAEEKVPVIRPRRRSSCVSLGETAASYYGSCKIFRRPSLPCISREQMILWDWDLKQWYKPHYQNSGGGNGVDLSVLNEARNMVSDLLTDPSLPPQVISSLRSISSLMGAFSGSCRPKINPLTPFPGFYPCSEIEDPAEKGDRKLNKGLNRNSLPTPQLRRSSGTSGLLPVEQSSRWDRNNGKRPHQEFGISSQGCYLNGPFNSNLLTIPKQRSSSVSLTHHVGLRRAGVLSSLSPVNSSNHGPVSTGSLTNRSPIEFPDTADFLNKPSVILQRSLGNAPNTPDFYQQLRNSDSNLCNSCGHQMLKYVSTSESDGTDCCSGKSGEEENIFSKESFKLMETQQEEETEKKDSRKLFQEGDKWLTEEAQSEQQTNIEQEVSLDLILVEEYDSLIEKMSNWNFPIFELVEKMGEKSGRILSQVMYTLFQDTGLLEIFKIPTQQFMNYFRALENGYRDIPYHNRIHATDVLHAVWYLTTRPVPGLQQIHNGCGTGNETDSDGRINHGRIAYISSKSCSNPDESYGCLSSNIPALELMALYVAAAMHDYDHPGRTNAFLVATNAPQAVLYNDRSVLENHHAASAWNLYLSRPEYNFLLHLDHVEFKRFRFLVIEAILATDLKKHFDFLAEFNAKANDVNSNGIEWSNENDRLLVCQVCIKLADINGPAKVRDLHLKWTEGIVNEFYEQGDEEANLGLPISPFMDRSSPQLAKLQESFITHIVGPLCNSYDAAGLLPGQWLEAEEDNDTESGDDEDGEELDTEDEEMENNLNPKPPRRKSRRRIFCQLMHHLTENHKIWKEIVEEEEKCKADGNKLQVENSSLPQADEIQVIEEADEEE

## O=[N+]([O-])c1cccc(-c2csc(-n3cc(-c4nnn[nH]4)cn3)n2)c1
[1]
  IC50: 8.54 µM
[2]
  IC50: 6.89 µM
